“And” between values parts separate entries of the source, which are not always exact repeats. Identical values can stand only once. Like-named read-outs stand apart in the source and are kept apart here.
What was measured:
[1] = rat plasma; cited from earlier work
[2] = treosulfan to S,S-EBDM; S,S-EBDM to (2S,3S)-1,2:3,4-diepoxybutane; cited from earlier work
[3] = rat lungs; cited from earlier work
[4] = type: in vivo, Wistar rats; settings: for mean Ke/p (RBC/plasma partition coefficient): mean (± SD) of all 12 rats, 1 and 4 h after i.p. treosulfan 500 mg/kg; for Cp: plasma; for Ce: red blood cells
Outline: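 Wistar rats, 10 weeks old (6 male, 6 female), received a single i.p. bolus of 500 mg/kg in sterile water (10 mL/kg), with ketamine/xylazine anaesthesia. K2EDTA cardiac blood was taken at 1 or 4 h and spun at 3645×g for 5 min at 20 °C. Plasma and RBC were acidified with citric acid; RBC were lysed by three freeze–thaw cycles. HPLC–MS/MS used codeine as internal standard. Ke/p = Ce/Cp.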

[5] = type: in vitro ADME, rat; settings: three freeze-thaw cycles, n = 3, range of means over QC levels
Outline: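 Freeze–thaw stability of quality-control samples prepared by spiking drug-free rat plasma and drug-free RBC lysate (from three freeze–thaw cycles) at treosulfan 5.5, 55 and 800 μM and S,S-EBDM 9.4 and 94 μM. Samples were processed like study samples and assayed by HPLC–MS/MS. Stability was taken as the final/initial concentration ratio and reported as the range of means across QC levels.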

[6] = individual female rats, 1 h after i.p. bolus treosulfan 500 mg/kg
[7] = individual female rats, 4 h after i.p. bolus treosulfan 500 mg/kg
[8] = individual male rats, 1 h after i.p. bolus treosulfan 500 mg/kg
[9] = individual male rats, 4 h after i.p. bolus treosulfan 500 mg/kg

For `CS(=O)(=O)OC[C@H](O)[C@@H](O)COS(C)(=O)=O` [Treosulfan], the unbound fraction [1] is given as at least 0.94, the “t1/2 of nonenzymatic epoxidation” value [2] is given as 1.5 h and the tissue-to-plasma concentration ratio [3] is given as “about 0.8”. For the same compound, the “mean Ke/p (RBC/plasma partition coefficient)” value [4] was 0.74 ± 0.12, the Cp [4, 6] was 1164 µM and 300 µM and 349 µM and the Cp [4, 7] was 113 µM and 83 µM. For the same compound, the Cp [4, 8] was 943 µM and 1189 µM and 28.8 µM, the Cp [4, 9] was 112 µM and 120 µM and 30 µM and the Ce [4, 8] was 704 µM and 779 µM and 24.2 µM. For the same compound, the Ce [4, 9] was 94 µM and 87 µM and 26 µM, the “Stability (final/initial concentration)” value ([5]; rat RBC lysate) was 85.8–104.8% and the “Stability (final/initial concentration)” value ([5]; rat plasma) was 90.7–108.8%.
In the case of `CS(=O)(=O)OC[C@H](O)[C@@H]1CO1` [S,S-EBDM, (2S,3S)-1,2-epoxy-3,4-butanediol 4-methanesulfonate], the unbound fraction [1] is listed as at least 0.94, the “t1/2 of nonenzymatic epoxidation” value [2] is listed as 3.4 h and the tissue-to-plasma concentration ratio [3] is listed as about 0.6. For the same compound, the “mean Ke/p (RBC/plasma partition coefficient)” value [4] was 0.60 ± 0.09, the Cp [4, 6] was 64 µM and 22 µM and the Cp [4, 7] was 5.6 µM and 6.2 µM. For the same compound, the Cp [4, 8] was 58 µM and 61 µM and 3.6 µM, the Cp [4, 9] was 8.4 µM and 5.5 µM and the Ce [4, 8] was 36 µM and 34 µM and 2.1 µM. For the same compound, the Ce [4, 9] was 6.7 µM and 3.5 µM, the “Stability (final/initial concentration)” value ([5]; rat RBC lysate) was 86.7–89.8% and the “Stability (final/initial concentration)” value ([5]; rat plasma) was 88.3–89.4%.
